Laboratory results as given in ChEMBL document CHEMBL1142774, “Substituted tetraazaacenaphthylenes as potent CRF1 receptor antagonists for the treatment of depression and anxiety” (Bioorg Med Chem Lett, 2005).

How the values were obtained:
[1] = Displacement of [125I]o-CRF from recombinant human CRF receptors expressed in Chinese Hamster Ovary (CHO) cell membranes
[2] = Oral bioavailability in rat at 1 hr (dose 0.5 mg/kg i.v.); assay type: ADME, organism-based; settings: in vivo, 1 mg/kg
Summary of the method: (§1)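 The pharmacokinetic study used Hans–Wistar rats. Each compound was given by the oral route at 1 mg/kg and by the intravenous route at 0.5 mg/kg. Plasma clearance and oral bioavailability were derived from these two administrations.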

[3] = Brain/Plasma ratio level at 1 hr after a intravenous dose 0.5 mg/kg in rats; assay type: ADME, organism-based; parameters: dose 0.5 mg/kg, route intravenous; settings: rat, read-out: Penetration
Summary of the method: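 Hans–Wistar rats were given a single 0.5 mg/kg intravenous dose. Brain and plasma levels were measured at 1 h post-dose, and the brain/plasma ratio was taken from these levels.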

[4] = Plasma clearance at 1 hr after a intravenous dose 0.5 mg/kg in rats; assay type: ADME, organism-based; parameters: dose 0.5 mg/kg, route intravenous; settings: rat; summary of the method: as §1

| Structure (SMILES) | Log IC50 [1] | bioavailability [2] | Kp at 1 h [3] | clearance [4] |
| --- | --- | --- | --- | --- |
| CCC(CC)N1CC2CCN(c3ccc(Cl)cc3Cl)c3nc(C)nc1c32 (stereo unspecified) | -7.16 |  |  |  |
| Cc1nc2c3c(n1)N(c1ccc(Cl)cc1Cl)CC3CCN2CC1CC1 (stereo unspecified) | -5.35 |  |  |  |
| CCCC(CCC)n1cc2c3c(nc(C)nc31)N(c1ccc(C(F)(F)F)cc1C(F)(F)F)CC2 | -7.85 | 33% | 1.3 | 0.6 L/h/kg |
| CCC(CC)n1cc2c3c(nc(C)nc31)N(c1ccc(C#N)cc1Cl)CC2 | -7.21 |  |  |  |
| CCC(CC)n1cc2c3c(nc(C)nc31)N(c1ccc(C(F)(F)F)cc1C(F)(F)F)CC2 | -7.58 |  |  |  |
| CCCC(CCC)N1CCC2CN(c3ccc(Cl)cc3Cl)c3nc(C)nc1c32 (stereo unspecified) | -7.52 | 31% | 1.8 | 1.86 L/h/kg |
| CCCC(CCC)n1cc2c3c(nc(C)nc31)N(c1ccc(C#N)cc1C)CC2 | -7.35 |  |  |  |
| CCC(CC)N1CCC2CN(c3ccc(Cl)cc3Cl)c3nc(C)nc1c32 (stereo unspecified) | -6.74 |  |  |  |
| COCC(COC)N1CC2CCN(c3ccc(Cl)cc3Cl)c3nc(C)nc1c32 (stereo unspecified) | -5.9 |  |  |  |
| CCC(CC)n1cc2c3c(nc(C)nc31)N(c1ccc(C#N)cc1C)CC2 | -7.57 |  |  |  |
| CCCC(CCC)N1CCC2CN(c3ccc(C(F)(F)F)cc3C(F)(F)F)c3nc(C)nc1c32 (stereo unspecified) | -7.39 |  |  |  |
| COCC(COC)Nc1nc(C)nc2c(-c3ccc(Cl)cc3Cl)c(C)nn12 | -7.42 |  |  |  |
| CCCC(CCC)N1CC2CCN(c3ccc(Cl)cc3Cl)c3nc(C)nc1c32 (stereo in doubt; 2ac) | -7.65 | 14% | 2 | 1.92 L/h/kg |
| CCCC(CCC)N1CC2CCN(c3ccc(C(F)(F)F)cc3C(F)(F)F)c3nc(C)nc1c32 (stereo in doubt; 2ad) | -7.44 | 36% | 1.1 | 0.9 L/h/kg |
| CCCC(CCC)N1CC2CCN(c3ccc(Cl)cc3Cl)c3nc(C)nc1c32 (stereo in doubt; 2ae) | -7.96 |  |  |  |
| CCCC(CCC)N1CC2CCN(c3ccc(Cl)cc3Cl)c3nc(C)nc1c32 (stereo in doubt; 2af) | -7.89 |  |  |  |
| CCCC(CCC)N1CC2CCN(c3ccc(C(F)(F)F)cc3C(F)(F)F)c3nc(C)nc1c32 (stereo in doubt; 2ag) | -7.55 |  |  |  |
| CCCC(CCC)N1CC2CCN(c3ccc(C(F)(F)F)cc3C(F)(F)F)c3nc(C)nc1c32 (stereo in doubt; 2ah) | -7.84 |  |  |  |
| CCCCN(CC)c1nc(C)nc2c1c(C)cn2-c1c(C)cc(C)cc1C [CP-154526] | -7.76 |  |  |  |
